Experiments:
[1] = system: Rattus norvegicus; assay: Antithrombotic activity in po dosed pentobarbital anesthetized rat assessed as reduction in FeCl2-induced thrombus weight administered 1 hr prior to FeCl2 challenge
[2] = system: Liver microsome; assay: Metabolic stability in human liver microsomes assessed as compound remaining; format: ADME
How it was run: (§1)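 Liver microsome stability: percent of compound remaining after incubation with […] (3 µM microsomes in some cases).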

[3] = target: P2Y purinoceptor 1 (Homo sapiens, UniProt P47900); assay: Antagonist activity at P2Y1 receptor in human platelets by FLIPR assay in presence of 2-methylthio-ADP
How it was run: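 Washed human platelets with endogenous P2Y1; calcium signalling read by FLIPR with reduced protein (~0.1% BSA); agonist 2-methylthio-ADP at 1 µM; IC50 given as mean ± SD.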

[4] = system: Platelet; assay: Inhibition of ADP-induced platelet aggregation in platelet-rich human plasma; format: functional
How it was run: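 Human platelet-rich plasma; aggregation triggered by 10 µM ADP; IC50 determined.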

[5] = system: Liver microsome; assay: Metabolic stability in rat liver microsomes assessed as compound remaining; format: ADME; how it was run: as §1
[6] = system: Rattus norvegicus; assay: Toxicity in rat assessed as prolongation of cuticle bleeding time at 10 mg/kg, po relative to control; format: organism-based; design: dose 10 mg/kg, route oral; conditions: in vivo
How it was run: (§2)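 Pentobarbital-anesthetized rats dosed by oral gavage 1 h before bleeding-time induction. Vehicle was 1 ml/kg of 10% N,N-dimethylacetamide/90% dextrose 5% water, and compound was given at 0.3, 1, 3 and 10 mg/kg. Cuticle and mesenteric bleeding times were measured and expressed as fold prolongation relative to vehicle. Group sizes were indicated per group.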

[7] = system: Rattus norvegicus; assay: Toxicity in rat assessed as prolongation of mesentric bleeding time at 10 mg/kg, po relative to control; format: organism-based; design: dose 10 mg/kg, route oral; conditions: in vivo; how it was run: as §2
[8] = system: Rattus norvegicus; assay: Antithrombotic activity in pentobarbital anesthetized rat assessed as reduction in FeCl2-induced thrombus weight at 10 mg/kg, po administered 1 hr prior to FeCl2 challenge; format: functional; design: scale not given: the % may be the effect or the level left
How it was run: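 Pentobarbital-anesthetized rats; vehicle (1 ml/kg of 10% N,N-dimethylacetamide/90% dextrose 5% water) or 0.3, 1, 3, 10 mg/kg by oral gavage 1 h before FeCl2-induced carotid thrombosis or cuticle/mesenteric bleeding time. End points were thrombus weight and blood flow. Blood was drawn at the end of the thrombosis protocol for ex vivo aggregation. ID50 values derived; SEM reported.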

Chain of P2Y purinoceptor 1 (P47900 whole entry): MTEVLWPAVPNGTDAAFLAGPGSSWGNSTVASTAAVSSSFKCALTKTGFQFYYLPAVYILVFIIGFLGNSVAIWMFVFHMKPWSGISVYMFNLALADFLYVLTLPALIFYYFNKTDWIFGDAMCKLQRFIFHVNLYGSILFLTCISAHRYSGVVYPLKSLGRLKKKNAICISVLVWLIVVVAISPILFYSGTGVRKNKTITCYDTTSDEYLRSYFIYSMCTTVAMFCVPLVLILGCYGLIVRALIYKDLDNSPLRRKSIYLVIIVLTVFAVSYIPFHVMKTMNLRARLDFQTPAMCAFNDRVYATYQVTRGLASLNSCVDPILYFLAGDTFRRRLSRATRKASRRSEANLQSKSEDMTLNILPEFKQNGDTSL

Q: With `CC(C)(C)CN1CCC2(CC1)CN(c1ccccc1NC(=O)Nc1ccc(OC(F)(F)F)cc1)c1ccccc12` as the compound, how does the IC50 [1] read?
A: 470 nM

Q: Which results are given for `CC(C)(C)CN1CCC2(CC1)CN(c1ccccc1NC(=O)Nc1ccc(OC(F)(F)F)cc1)c1c(O)ccc(C(F)(F)F)c12`?
A: Stability [2]: 100%; IC50 [3]: 0.14 nM; IC50 [4]: 130 nM; Stability [5]: 98%

Q: What does the source list for `CC(C)(C)CN1CCC2(CC1)CN(c1ccccc1NC(=O)Nc1ccc(OC(F)(F)F)cc1)c1c(O)ccc(C#N)c12`?
A: Stability [2]: 59%; IC50 [3]: 0.04 nM; IC50 [4]: 1100 nM; Stability [5]: 51%

Q: For `CC(C)(C)CN1CCC2(CC1)CN(c1ccccc1NC(=O)Nc1nc3ccc(F)cc3s1)c1c(O)ccc(Cl)c12`, which Stability [2] is on record?
A: 100%

Q: And the IC50 [3]?
A: 0.06 nM

Q: And the IC50 [4]?
A: 230 nM

Q: And the Stability [5]?
A: 89%

Q: `COC(=O)c1ccc(O)c2c1C1(CCN(CC(C)(C)C)CC1)CN2c1ccccc1NC(=O)Nc1ccc(OC(F)(F)F)cc1` was tested. Which Stability [2] did it give?
A: 48%

Q: What about the IC50 [3] of the same compound?
A: 0.15 nM

Q: And the IC50 [4]?
A: 700 nM

Q: What about the Stability [5] of the same compound?
A: 57%

Q: `CC(C)(C)CN1CCC2(CC1)CN(c1ccccc1NC(=O)Nc1nc3ccc(Cl)cc3s1)c1c(O)ccc(Cl)c12` was tested. Which Stability [2] did it give?
A: 96%

Q: And the IC50 [3]?
A: 0.17 nM

Q: And the IC50 [4]?
A: 320 nM

Q: And the Stability [5]?
A: 93%

Q: Which “fold change (FC)” value [6] does the source give for `COC(=O)[C@H](c1ccccc1Cl)N1CCc2sccc2C1` [CLOPIDOGREL] here?
A: 6.2

Q: And the “fold change (FC)” value [7]?
A: 8.2

Q: And the Activity [8]?
A: 67%

Q: How did the Stability [2] turn out when `CC(C)(C)CN1CCC2(CC1)CN(c1ccccc1NC(=O)Nc1csc(Cl)n1)c1c(O)ccc(Cl)c12` was run?
A: 87%

Q: What about the IC50 [3] of the same compound?
A: 0.03 nM

Q: What about the IC50 [4] of the same compound?
A: 170 nM

Q: What about the Stability [5] of the same compound?
A: 66%

Reference: ChEMBL document CHEMBL3286275, “Identification of 1-{2-[4-chloro-1'-(2,2-dimethylpropyl)-7-hydroxy-1,2-dihydrospiro[indole-3,4'-piperidine]-1-yl]phenyl}-3-{5-chloro-[1,3]thiazolo[5,4-b]pyridin-2-yl}urea, a potent, efficacious and orally bioavailable P2Y(1) antagonist as an antiplatelet agent” (Bioorg Med Chem Lett, 2014)
